The source made the active and inactive calls. No cut-off for these calls is given here.
How the values were obtained:
[1] = target: Cytochrome b (Sus scrofa, UniProt P24964); assay: Inhibition of Sus scrofa (pig) heart cytochrome bc1 complex using succinate and cytochrome c as substrates by spectrophotometric analysis
[2] = target: T1, Succinate dehydrogenase [ubiquinone] iron-sulfur subunit, mitochondrial (Sus scrofa) (UniProt Q007T0); assay: Inhibition of Sus scrofa (pig) heart succinate-cytochrome c reductase (Electron transport protein complex 2/3) using succinate and cytochrome c as substrate by spectrophotometric analysis
T1 sequence (whole entry): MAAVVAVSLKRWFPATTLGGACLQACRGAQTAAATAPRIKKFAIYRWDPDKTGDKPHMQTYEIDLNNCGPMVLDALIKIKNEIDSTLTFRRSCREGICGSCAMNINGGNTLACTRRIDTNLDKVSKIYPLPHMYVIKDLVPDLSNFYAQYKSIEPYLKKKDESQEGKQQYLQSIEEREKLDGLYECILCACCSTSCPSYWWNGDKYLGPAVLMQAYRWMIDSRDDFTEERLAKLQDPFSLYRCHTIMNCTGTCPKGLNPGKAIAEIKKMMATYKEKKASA
Summary of the method: (§1)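 Progress curves at 0–5 nM inhibitor fitted by nonlinear regression for v0, vs, kobs; kobs versus inhibitor gives k+0, k−0; Ki = k−0/k+0. Cytochrome c 4–48 µM varied at fixed inhibitor for mechanism.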

[3] = target: Succinate-ubiquinone oxidoreductase (Sus scrofa) (UniProt A5GZW8+D0VWV4); assay: Inhibition of Sus scrofa (pig) heart succinate-ubiquinone reductase using succinate and DCIP as substrate by spectrophotometric analysis by spectrophotometric analysis; format: protein-complex assay
Summary of the method: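 Porcine heart SCR preparation; complex II activity as succinate oxidation by 53 µM DCIP in 100 mM PBS pH 7.4, 0.3 mM EDTA, 20 mM succinate, 23°C, started by enzyme addition. DCIP reduction followed continuously at A600 (ε 21 mM−1cm−1) with varying inhibitor concentrations.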

[4] = target: Cytochrome b (Sus scrofa) (UniProt P24964); assay: Ratio of pyraclostrobin Ki to compound Ki for Sus scrofa (pig) heart cytochrome bc1 complex
Cytochrome b (Sus scrofa), sequence (P24964 whole entry): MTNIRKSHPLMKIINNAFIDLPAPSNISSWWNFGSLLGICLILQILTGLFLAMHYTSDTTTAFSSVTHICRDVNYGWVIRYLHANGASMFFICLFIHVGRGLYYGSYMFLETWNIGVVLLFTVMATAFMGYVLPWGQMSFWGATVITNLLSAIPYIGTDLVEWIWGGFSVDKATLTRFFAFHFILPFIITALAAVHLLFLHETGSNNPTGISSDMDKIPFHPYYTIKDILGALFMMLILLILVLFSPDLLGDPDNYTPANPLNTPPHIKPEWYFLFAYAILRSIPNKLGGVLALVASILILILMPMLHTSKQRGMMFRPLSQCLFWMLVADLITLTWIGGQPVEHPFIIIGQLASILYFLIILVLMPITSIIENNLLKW

[5] = target: T1, Succinate dehydrogenase [ubiquinone] iron-sulfur subunit, mitochondrial (Sus scrofa); assay: Inhibition of Sus scrofa (pig) heart succinate-cytochrome c reductase (Electron transport protein complex 2/3) using succinate and cytochrome c as substrate at 1 to 5 nM by spectrophotometric analysis
Summary of the method: as §1

[6] = species: Sus scrofa; assay: Competitive inhibition of Sus scrofa (pig) heart cytochrome bc1 complex using ubiquinol as substrate
[7] = target: Cytochrome b (Sus scrofa) (UniProt P24964); assay: Ratio of azoxystobin Ki to compound Ki for Sus scrofa (pig) heart cytochrome bc1 complex
[8] = target: Cytochrome b (Sus scrofa) (UniProt P24964); assay: Inhibition of Sus scrofa (pig) heart cytochrome bc1 complex using succinate as substrate at 7.5 to 25 nM by spectropfhotometric analysis
[9] = target: Cytochrome b (Sus scrofa) (UniProt P24964); assay: Ratio of kresoxim-methyl Ki to compound Ki for Sus scrofa (pig) heart cytochrome bc1 complex
[10] = species: Sus scrofa; assay: Non-competitive inhibition of Sus scrofa (pig) heart cytochrome bc1 complex using cytochrome c as substrate
Summary of the method: as §1

Cytochrome b, sequence (P24964 whole entry): as above

Compound | Ki [1] [nM] | inhibition [3] | further results
CO/C=C(/C(=O)OC)c1ccccc1Oc1cc(Oc2ccccc2C#N)ncn1 [AZOXYSTROBIN] | 298 |  | 
CO/C=C(/C(=O)OC)c1ccccc1COc1cc(-c2ccccc2OCc2ccccc2)nn1C | 12.7 |  | 
CO/C=C(/C(=O)OC)c1ccccc1COc1cc(-c2ccccc2O)nn1C | 1.2 | inactive | inhibition [2]: Active
COC(=O)N(OC)c1ccccc1COc1ccn(-c2ccc(Cl)cc2)n1 [PYRACLOSTROBIN] | 3.3 |  | 
CO/C=C(/C(=O)OC)c1ccccc1COc1cc(-c2ccccc2OC)nn1C | 29.1 |  | 
CO/C=C(/C(=O)OC)c1ccccc1COc1cc(-c2cc(C)ccc2O)nn1C | 3.1 | inactive | inhibition [2]: Active
CO/N=C(/C(=O)OC)c1ccccc1COc1cc(-c2ccccc2O)nn1C | 3.8 | inactive | inhibition [2]: Active
CO/C=C(/C(=O)OC)c1ccccc1COc1cc(-c2ccccc2OC(=O)c2ccc(F)cc2)nn1C | 97.7 |  | 
CO/C=C(/C(=O)OC)c1ccccc1COc1cc(-c2cc(C)ccc2OC)nn1C | 19.9 |  | 
CO/N=C(/C(=O)OC)c1ccccc1COc1ccccc1C [KRESOXIM-METHYL] | 160 |  | 
CO/C=C(/C(=O)OC)c1ccccc1COc1cc(-c2cc(Cl)ccc2O)nn1C | 0.57 | inactive | Ratio Ki [4]: 5.8; inhibition [5]: Active; inhibition [6]: Active; Ratio Ki [7]: 522; inhibition [8]: Active; Ratio Ki [9]: 280; inhibition [10]: Active

From ChEMBL document CHEMBL3046765, “Subnanomolar inhibitor of cytochrome bc1 complex designed by optimizing interaction with conformationally flexible residues” (J Am Chem Soc, 2010)
